The target of assay [1] is T1, 5-hydroxytryptamine receptor 3A (Cavia porcellus) (UniProt O70212).
T1 sequence (whole entry): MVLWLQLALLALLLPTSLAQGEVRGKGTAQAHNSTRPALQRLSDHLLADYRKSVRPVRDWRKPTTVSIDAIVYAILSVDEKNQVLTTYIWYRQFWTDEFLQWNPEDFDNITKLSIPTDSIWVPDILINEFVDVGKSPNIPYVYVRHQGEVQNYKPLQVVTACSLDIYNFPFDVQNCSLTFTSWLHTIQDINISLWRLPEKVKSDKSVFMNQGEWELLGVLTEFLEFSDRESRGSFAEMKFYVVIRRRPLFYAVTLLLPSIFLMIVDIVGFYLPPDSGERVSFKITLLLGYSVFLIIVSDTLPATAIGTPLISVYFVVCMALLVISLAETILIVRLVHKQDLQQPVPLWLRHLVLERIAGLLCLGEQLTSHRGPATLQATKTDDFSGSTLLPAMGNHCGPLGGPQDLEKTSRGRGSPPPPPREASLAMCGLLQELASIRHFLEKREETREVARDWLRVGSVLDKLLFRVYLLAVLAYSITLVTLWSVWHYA
Kind of assay: Agonist activity at 5HT3 receptor in guinea pig thoracic aorta assessed as positive contractility potency at 100 uM. It is filed as functional, tissue-based. An outline of the steps: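 Guinea pig aortic helicoidal strips in PSS at 35 °C, aerated, under 1 g resting force, washed every 20 min for 1 h. Compounds added cumulatively 0.1-100 µM (DMSO vehicle); isometric contraction recorded.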

For assay [2], the target named is T2, 5-hydroxytryptamine receptor 3A (Cavia porcellus, UniProt O70212).
T2 sequence (O70212 whole entry): T1 sequence (whole entry)
Kind of assay: Antagonist activity at 5HT3 receptor in spontaneously beating guinea pig right atrium assessed as inhibition of serotonin-induced maximum response by competitive binding assay. Also noted: species or system Cardiac atrium. The conditions noted are these: read-out: pA2 (converted).

Assay [3] concerns the target T1, 5-hydroxytryptamine receptor 3A (Cavia porcellus). The assay is described as follows: Agonist activity at 5HT3 receptor in spontaneously beating guinea pig right atrium assessed as positive chronotropic potency at 100 uM. The format is functional, tissue-based. The settings on record: Cardiac atrium. The method, boiled down:
(§1)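 Guinea pig left and right atria were hung in a 15 mL bath of PSS (pH 7.4, 95% O2-5% CO2, 35 °C) with ketanserin 1 µM. The right atrium beat spontaneously; the left was paced at 1 Hz. Cumulative doses (0.1-100 µM; DMSO ≤0.3%) were added after 45-60 min stabilization. Rate or isometric force was recorded. EC50 came from Probit analysis, n≥4. Intrinsic activity was taken relative to 5-HT.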

Assay [4] has the same target. Kind of assay: Agonist activity at 5HT3 receptor in voltage-stimulated guinea pig left atrium assessed as positive inotropic potency at 100 uM. It is filed as functional, tissue-based. The conditions noted are these: Cardiac atrium. The method, boiled down:
as §1

For assay [5] the target is unchanged. Kind of assay: Intrinsic activity at 5HT3 receptor in voltage-stimulated guinea pig left atrium assessed as positive inotropic potency relative to serotonin. The format is tissue-based. The settings on record: Cardiac atrium. The method, boiled down:
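Electrically paced guinea pig left atrium (1 Hz) in PSS containing ketanserin 1 µM, pH 7.4, 35 °C. Contractile force recorded isometrically while cumulative concentrations of 0.1-100 µM were added (DMSO ≤0.3%). Intrinsic activity is expressed as the maximal response relative to that of 5-HT.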

For assay [6] the target is unchanged. Kind of assay: Agonist activity at 5HT3 receptor in voltage-stimulated guinea pig left atrium assessed as positive inotropic potency. The settings on record: Cardiac atrium. It is filed as functional, tissue-based. The method, boiled down:
(§2)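 Isolated guinea pig atria in PSS (Tyrode) with ketanserin 1 µM, 95% O2-5% CO2, pH 7.4, 35 °C. Right atrium beating spontaneously (rate); left atrium paced 1 Hz, 0.6-0.8 ms pulses near 50% threshold (force). Isometric recording after 45-60 min stabilization.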

Assay [7] has the same target. The assay is described as follows: Agonist activity at 5HT3 receptor in spontaneously beating guinea pig right atrium assessed as positive chronotropic potency. The format is functional, tissue-based. The settings on record: Cardiac atrium. An outline of the steps:
as §2

For assay [8] the target is unchanged. The assay is described as follows: Intrinsic activity at 5HT3 receptor in spontaneously beating guinea pig right atrium assessed as positive chronotropic potency relative to serotonin. The settings on record: Cardiac atrium. An outline of the steps:
as §1

Assay [9] addresses D(1A) dopamine receptor (Rattus norvegicus, UniProt P18901). The assay is described as follows: Displacement of [3H]SCH-23390 from dopamine D1 receptor in rat striatum.
Assay [10] deals with 5-hydroxytryptamine receptor 2A (Rattus norvegicus, UniProt P14842). Kind of assay: Displacement of [3H]ketanserin from 5HT2A receptor in rat cortex.
Assay [11] has as its target 5-hydroxytryptamine receptor 4 (Cavia porcellus, UniProt O70528). The assay is described as follows: Displacement of [3H]GR-113808 from 5HT4 receptor in guinea pig striatum.
For assay [12], the target named is T3, Adrenergic receptor alpha-1 (Rattus norvegicus, UniProt P15823+P23944+P43140).
T3 sequence (P15823 whole entry): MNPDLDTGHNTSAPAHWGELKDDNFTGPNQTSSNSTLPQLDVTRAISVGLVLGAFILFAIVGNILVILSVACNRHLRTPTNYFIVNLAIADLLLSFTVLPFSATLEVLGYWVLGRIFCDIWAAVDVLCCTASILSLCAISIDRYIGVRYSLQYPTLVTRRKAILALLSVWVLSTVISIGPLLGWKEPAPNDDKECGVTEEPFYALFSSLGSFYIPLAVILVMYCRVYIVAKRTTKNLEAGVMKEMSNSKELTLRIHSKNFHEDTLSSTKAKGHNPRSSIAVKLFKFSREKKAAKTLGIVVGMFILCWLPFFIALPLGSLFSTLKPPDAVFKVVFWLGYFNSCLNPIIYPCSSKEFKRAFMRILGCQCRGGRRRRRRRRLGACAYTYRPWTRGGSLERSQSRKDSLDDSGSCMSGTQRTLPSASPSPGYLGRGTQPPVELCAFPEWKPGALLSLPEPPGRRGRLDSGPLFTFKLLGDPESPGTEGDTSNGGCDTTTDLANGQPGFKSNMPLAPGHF
T3 sequence (P23944 whole entry): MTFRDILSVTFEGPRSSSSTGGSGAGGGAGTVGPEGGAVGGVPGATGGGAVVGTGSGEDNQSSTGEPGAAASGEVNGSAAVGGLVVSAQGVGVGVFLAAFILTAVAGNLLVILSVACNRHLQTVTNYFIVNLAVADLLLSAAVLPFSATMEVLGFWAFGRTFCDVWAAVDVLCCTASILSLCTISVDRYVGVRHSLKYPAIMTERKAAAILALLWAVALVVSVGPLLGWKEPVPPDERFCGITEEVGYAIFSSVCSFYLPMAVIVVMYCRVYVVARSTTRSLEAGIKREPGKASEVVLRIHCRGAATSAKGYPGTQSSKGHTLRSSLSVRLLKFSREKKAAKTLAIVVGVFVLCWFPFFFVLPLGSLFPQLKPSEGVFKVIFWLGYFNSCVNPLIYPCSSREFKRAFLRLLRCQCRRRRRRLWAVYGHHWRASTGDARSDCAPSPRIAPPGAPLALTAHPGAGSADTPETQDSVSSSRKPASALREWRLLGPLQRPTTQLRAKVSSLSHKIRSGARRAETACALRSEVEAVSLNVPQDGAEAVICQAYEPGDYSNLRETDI
T3 sequence (P43140 whole entry): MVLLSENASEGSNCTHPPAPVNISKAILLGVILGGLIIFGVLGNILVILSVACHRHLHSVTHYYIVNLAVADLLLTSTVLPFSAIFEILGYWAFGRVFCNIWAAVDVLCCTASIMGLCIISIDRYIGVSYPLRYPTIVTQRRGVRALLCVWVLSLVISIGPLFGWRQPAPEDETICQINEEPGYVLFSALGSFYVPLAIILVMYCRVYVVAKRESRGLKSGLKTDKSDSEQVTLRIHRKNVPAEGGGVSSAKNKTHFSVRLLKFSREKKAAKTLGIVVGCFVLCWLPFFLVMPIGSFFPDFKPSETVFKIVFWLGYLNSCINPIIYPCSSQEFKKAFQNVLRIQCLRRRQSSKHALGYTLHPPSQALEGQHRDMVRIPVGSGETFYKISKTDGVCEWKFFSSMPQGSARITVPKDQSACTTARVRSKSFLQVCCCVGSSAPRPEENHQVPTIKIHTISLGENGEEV
Kind of assay: Displacement of [3H]prazosin from adrenergic alpha1 receptor in rat cortex.

The target in assay [13] is T4, 5-hydroxytryptamine receptor 3A (Rattus norvegicus, UniProt P35563).
T4 sequence (P35563 whole entry): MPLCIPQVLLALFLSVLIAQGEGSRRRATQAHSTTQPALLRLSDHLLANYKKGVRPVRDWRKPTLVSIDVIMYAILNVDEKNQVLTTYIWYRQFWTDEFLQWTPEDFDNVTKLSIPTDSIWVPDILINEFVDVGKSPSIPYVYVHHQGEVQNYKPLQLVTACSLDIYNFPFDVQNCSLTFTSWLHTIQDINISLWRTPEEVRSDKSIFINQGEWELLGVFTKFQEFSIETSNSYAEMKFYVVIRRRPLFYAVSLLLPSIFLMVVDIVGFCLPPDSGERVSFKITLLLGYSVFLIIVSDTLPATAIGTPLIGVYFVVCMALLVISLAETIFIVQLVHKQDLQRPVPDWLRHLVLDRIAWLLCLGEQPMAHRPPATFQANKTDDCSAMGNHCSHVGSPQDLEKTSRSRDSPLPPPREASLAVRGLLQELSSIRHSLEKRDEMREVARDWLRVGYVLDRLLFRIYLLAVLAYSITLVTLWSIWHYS
Kind of assay: Displacement of [3H]LY278584 from 5HT3 receptor in rat cortical homogenate.

Assay [14] has as its target T5, 5-hydroxytryptamine receptor 1A (Rattus norvegicus, UniProt P19327).
T5 sequence (P19327 whole entry): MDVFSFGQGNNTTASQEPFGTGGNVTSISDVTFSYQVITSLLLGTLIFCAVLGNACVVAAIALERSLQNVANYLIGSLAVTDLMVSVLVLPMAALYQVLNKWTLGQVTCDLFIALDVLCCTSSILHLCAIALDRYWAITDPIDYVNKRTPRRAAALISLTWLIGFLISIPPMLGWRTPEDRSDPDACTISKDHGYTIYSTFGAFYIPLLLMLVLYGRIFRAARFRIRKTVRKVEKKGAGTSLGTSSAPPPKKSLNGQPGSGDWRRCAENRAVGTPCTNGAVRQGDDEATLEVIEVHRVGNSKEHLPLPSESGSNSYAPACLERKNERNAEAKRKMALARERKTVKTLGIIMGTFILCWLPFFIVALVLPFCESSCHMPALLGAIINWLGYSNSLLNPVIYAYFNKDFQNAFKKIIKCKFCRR
Kind of assay: Displacement of [3H]8-OHDPAT from 5HT1A receptor in rat hippocampus. It is filed as tissue-based.

The target of assay [15] is D(2) dopamine receptor (Rattus norvegicus, UniProt P61169). Kind of assay: Displacement of [3H]spiperone from dopamine D2 receptor in rat striatum.
Assay [16] deals with T6, Alpha-2A adrenergic receptor (Rattus norvegicus, UniProt P22909).
T6 sequence (P22909 whole entry): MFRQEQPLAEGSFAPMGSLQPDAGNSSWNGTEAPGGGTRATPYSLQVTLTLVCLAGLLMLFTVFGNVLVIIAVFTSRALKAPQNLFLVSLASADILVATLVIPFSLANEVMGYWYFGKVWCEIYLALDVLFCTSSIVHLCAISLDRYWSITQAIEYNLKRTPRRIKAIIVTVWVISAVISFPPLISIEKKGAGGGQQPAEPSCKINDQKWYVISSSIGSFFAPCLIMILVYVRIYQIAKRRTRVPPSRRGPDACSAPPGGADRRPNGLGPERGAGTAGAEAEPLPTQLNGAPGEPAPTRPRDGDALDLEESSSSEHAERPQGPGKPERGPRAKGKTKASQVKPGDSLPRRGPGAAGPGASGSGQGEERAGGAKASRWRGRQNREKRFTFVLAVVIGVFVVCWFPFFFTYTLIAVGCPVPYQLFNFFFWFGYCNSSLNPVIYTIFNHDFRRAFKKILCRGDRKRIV
The assay is described as follows: Displacement of [3H]RX821002 from adrenergic alpha2 receptor in rat cortex.

Assay [17] concerns the target Muscarinic acetylcholine receptor. Kind of assay: Displacement of [3H]QNB from muscarinic receptor in rat cortex.
The subject of assay [18] is Rattus norvegicus. Kind of assay: Antagonist activity at 5HT3 receptor in urethane-anesthetized Sprague-Dawley rat assessed as effect on 1-phenylbiguanide-induced bradycardia at 36 ug/kg, iv administered 5 mins before 1-phenylbiguanide challenge measured after 5 to 30 mins post-treatment by von Bezold-Jarisch reflex test. The format is functional, organism-based.
The test system of assay [19] is Rattus norvegicus. The assay is described as follows: Agonist activity at 5HT3 receptor in iv dosed urethane-anesthetized Sprague-Dawley rat assessed as induction of bradycardia measured after 5 to 30 mins post-treatment by von Bezold-Jarisch reflex test. It is filed as functional.
Assay [20] addresses T2, 5-hydroxytryptamine receptor 3A. Kind of assay: Antagonist activity at 5HT3 receptor in spontaneously beating guinea pig right atrium assessed as inhibition of serotonin-induced maximum response by noncompetitive binding assay. The format is tissue-based, Cardiac atrium. The method, boiled down:
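Spontaneously beating guinea pig right atrium; 5-HT concentration-response curves (0.001-1.0 µM) before and after 30 min antagonist exposure at three concentrations. IC50 is inhibition of 50% of maximal 5-HT response, Probit analysis, n = 4-6.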

The structures appear in SMILES notation. Active and inactive are the calls of the source.

Chain of 5-hydroxytryptamine receptor 4 (O70528 whole entry): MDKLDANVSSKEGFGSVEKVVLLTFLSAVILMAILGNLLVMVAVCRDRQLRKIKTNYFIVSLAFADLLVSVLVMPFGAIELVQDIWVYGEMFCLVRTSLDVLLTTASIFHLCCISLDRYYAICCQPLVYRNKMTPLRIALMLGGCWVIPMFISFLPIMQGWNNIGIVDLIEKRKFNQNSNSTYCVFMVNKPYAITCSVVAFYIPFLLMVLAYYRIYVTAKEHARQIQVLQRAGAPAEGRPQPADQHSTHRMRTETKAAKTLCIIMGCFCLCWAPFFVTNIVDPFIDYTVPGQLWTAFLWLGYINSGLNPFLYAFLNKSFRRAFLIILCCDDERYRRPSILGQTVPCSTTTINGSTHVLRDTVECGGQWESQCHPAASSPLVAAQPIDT
Chain of 5-hydroxytryptamine receptor 2A (P14842 whole entry): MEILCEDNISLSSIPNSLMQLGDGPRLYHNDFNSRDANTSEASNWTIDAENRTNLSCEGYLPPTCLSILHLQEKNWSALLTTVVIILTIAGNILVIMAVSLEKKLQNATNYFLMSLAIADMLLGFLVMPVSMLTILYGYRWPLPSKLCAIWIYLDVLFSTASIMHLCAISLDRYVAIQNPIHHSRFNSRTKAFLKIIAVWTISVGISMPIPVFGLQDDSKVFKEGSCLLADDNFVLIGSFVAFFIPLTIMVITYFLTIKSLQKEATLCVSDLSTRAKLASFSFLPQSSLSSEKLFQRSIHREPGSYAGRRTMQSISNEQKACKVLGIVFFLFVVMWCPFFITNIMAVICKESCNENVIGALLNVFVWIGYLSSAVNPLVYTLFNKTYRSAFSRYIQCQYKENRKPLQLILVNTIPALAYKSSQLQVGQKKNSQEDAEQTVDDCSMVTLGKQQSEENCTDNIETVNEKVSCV
Chain of D(2) dopamine receptor (P61169 whole entry): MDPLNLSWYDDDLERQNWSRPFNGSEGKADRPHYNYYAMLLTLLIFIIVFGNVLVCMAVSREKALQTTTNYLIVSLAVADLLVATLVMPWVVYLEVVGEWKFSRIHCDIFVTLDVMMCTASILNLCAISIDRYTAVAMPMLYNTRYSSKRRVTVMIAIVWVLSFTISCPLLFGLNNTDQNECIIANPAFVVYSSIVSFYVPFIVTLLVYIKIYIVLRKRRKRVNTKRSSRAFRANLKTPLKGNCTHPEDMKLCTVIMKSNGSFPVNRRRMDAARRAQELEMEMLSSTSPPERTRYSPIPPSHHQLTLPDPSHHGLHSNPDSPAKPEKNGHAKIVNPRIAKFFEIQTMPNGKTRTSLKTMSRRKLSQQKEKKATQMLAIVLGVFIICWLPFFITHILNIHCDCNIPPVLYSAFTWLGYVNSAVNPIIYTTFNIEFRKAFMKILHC
Chain of D(1A) dopamine receptor (P18901 whole entry): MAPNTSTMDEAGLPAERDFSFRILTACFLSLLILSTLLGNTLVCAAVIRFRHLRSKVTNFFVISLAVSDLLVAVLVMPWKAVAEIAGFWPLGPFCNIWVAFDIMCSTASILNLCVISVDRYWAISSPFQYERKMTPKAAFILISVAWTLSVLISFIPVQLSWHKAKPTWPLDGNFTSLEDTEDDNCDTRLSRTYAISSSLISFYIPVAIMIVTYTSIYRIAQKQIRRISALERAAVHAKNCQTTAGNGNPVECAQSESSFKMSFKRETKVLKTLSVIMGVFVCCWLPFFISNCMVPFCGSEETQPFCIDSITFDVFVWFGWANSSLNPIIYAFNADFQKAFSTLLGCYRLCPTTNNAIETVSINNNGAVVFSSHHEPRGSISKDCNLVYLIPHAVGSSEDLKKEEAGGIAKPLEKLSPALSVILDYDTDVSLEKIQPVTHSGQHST

As to `CN1[C@@H]2CC[C@H]1C[C@@H](OC(=O)c1c[nH]c3ccccc13)C2` [TROPISETRON], the pD2 entry in assay [1], in assay [3] and in assay [4] was “inactive” each time. Also, the Kb in [2] is 30.2 nM.
As to `Cc1[nH]c2ccc(O)cc2c1CCN`, the Intrinsic activity in assay [5] and in assay [8] was 1 throughout. The pD2 in assay [6] was determined as 5.51; in [7], 5.06.
For `N[C@H](CN1CCN(c2nc3cc(F)ccc3n3cccc23)CC1)C(=O)O`, the Ki is > 10000 nM in [9]; > 10000 nM in assay [10]; > 10000 nM in assay [11]; > 10000 nM in assay [12]; 1.2 nM in [13]; 480 nM in [14]. Moreover, the inhibitory constant (Ki) in [15], in assay [16] and in assay [17] was > 10000 nM throughout.
For the molecule `O=C(O)CN1CCN(c2nc3cc(F)ccc3n3cccc23)CC1`, the result in assay [18] was inactive. The pD2 result in assay [1], in assay [3] and in assay [4] was “inactive” throughout. In assay [13], this molecule displayed a Ki of 11.7 nM. Also, in assay [19], the ED50 was found to be 0.036 mg/kg. Also, the IC50 in assay [20] was 1910 nM.
